What was measured:
[1] = melting temperature; fluorescence melt of hairpins on a sequencing array, two-state fit, raised by 9.35 °C to match UV melts; settings: sodium 0.088 M
Method in brief: (§1)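 Two-state fits, bootstrapped, provided melting temperature and folding enthalpy from Cy3 fluorescence normalised to pre-quench Cy3 and to control constructs. Library hairpins with annealed Cy3 and quencher oligos were imaged on a sequenced MiSeq flow cell in 50 mM Na-HEPES pH 8.0, 25 mM NaCl, at 2.5 °C intervals up to 60 °C. Four replicates were combined with inverse-variance weighting. A 9.35 °C upward shift was applied to fitted temperatures to match UV melts.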

[2] = folding enthalpy; higher = less favourable; fluorescence melt of hairpins on a sequencing array, two-state fit; settings: sodium 0.088 M
Method in brief: as §1

GCTAAGCGAAAGCCTTGC ((.(.((....)).).))
Tm [1]: 34.6 °C
folding enthalpy [2]: -13.1 kcal/mol

GCTAAGCGAAAGCGAAGC (((..((....))..)))
Tm [1]: 63 °C
folding enthalpy [2]: -26.7 kcal/mol

GCTAAGCGAAAGCGGAGC (((..((....))..)))
Tm [1]: 57.2 °C
folding enthalpy [2]: -20.3 kcal/mol

GCTAAGCGAAAGCGTGGC ((.(.((....)).).))
Tm [1]: 57.1 °C
folding enthalpy [2]: -16.1 kcal/mol

GCTAAGCGAAAGCTCGGC ((..(((....)))..))
Tm [1]: 39.7 °C
folding enthalpy [2]: -19.7 kcal/mol

GCTAAGCGAAAGCTCTGC ((..(((....)))..))
Tm [1]: 31.4 °C
folding enthalpy [2]: -15.8 kcal/mol

GCTAAGCGAAAGCTGCGC ((..(((....)))..))
Tm [1]: 58.3 °C
folding enthalpy [2]: -21.1 kcal/mol

GCTAAGCGAAAGCTGGGC ((..(((....)))..))
Tm [1]: 52.9 °C
folding enthalpy [2]: -17.7 kcal/mol

GCTAAGGGAAACCTTGGC ((.((((....)))).))
Tm [1]: 47.6 °C
folding enthalpy [2]: -29.4 kcal/mol

GCTAAGGGAAACTTTAGC (((((.(....).)))))
Tm [1]: 37.9 °C
folding enthalpy [2]: -21.1 kcal/mol

GCTACAACGAAAGTTAGC (((..(((....))))))
Tm [1]: 33.4 °C
folding enthalpy [2]: -18.6 kcal/mol

GCTACACCGAAAGGTAGC (((..(((....))))))
Tm [1]: 47.1 °C
folding enthalpy [2]: -22.7 kcal/mol

GCTACAGAAATGTAGC ((((((....))))))
Tm [1]: 55.4 °C
folding enthalpy [2]: -33.1 kcal/mol

GCTACAGCGAAAGCTAGC (((..(((....))))))
Tm [1]: 44.5 °C
folding enthalpy [2]: -16.3 kcal/mol

GCTACAGGAAACTGCAGC (((.(((....))).)))
Tm [1]: 44.5 °C
folding enthalpy [2]: -28.3 kcal/mol

GCTACCACGAAAGTGAGC (((..(((....))))))
Tm [1]: 33.3 °C
folding enthalpy [2]: -15.3 kcal/mol

GCTACCGGAAACGACAGC (((..((....))..)))
Tm [1]: 27.5 °C
folding enthalpy [2]: -15.8 kcal/mol

GCTACCTCGAAAGAGAGC (((..(((....))))))
Tm [1]: 30.1 °C
folding enthalpy [2]: -16.3 kcal/mol

GCTACGCGAAAGCAGAGC (((..((....))..)))
Tm [1]: 48.4 °C
folding enthalpy [2]: -18.7 kcal/mol

GCTACGCGAAAGCCCAGC (((..((....))..)))
Tm [1]: 33.3 °C
folding enthalpy [2]: -6.89 kcal/mol

GCTACGCGAAAGCCTGGC ((.(.((....)).).))
Tm [1]: 34.4 °C
folding enthalpy [2]: -13.4 kcal/mol

GCTACGCGAAAGCGAGGC ((..(((....)))..))
Tm [1]: 53.3 °C
folding enthalpy [2]: -15.1 kcal/mol

GCTACGCGAAAGCGATGC ((..(((....)))..))
Tm [1]: 50 °C
folding enthalpy [2]: -18.3 kcal/mol

GCTACGCGAAAGCGCGGC ((..(((....)))..))
Tm [1]: 51 °C
folding enthalpy [2]: -16.1 kcal/mol

GCTACGCGAAAGCGCTGC ((..(((....)))..))
Tm [1]: 43.5 °C
folding enthalpy [2]: -15.2 kcal/mol

GCTACGGGAAACCACAGC (((..((....))..)))
Tm [1]: 36 °C
folding enthalpy [2]: -21.4 kcal/mol

GCTACTGGAAACAGTGGC ((.((((....)))).))
Tm [1]: 51.7 °C
folding enthalpy [2]: -38.3 kcal/mol

GCTAGACCGAAAGGTAGC (((..(((....))))))
Tm [1]: 44.1 °C
folding enthalpy [2]: -19.2 kcal/mol

GCTAGACGAAAGTCCAGC (((.(((....))).)))
Tm [1]: 47.6 °C
folding enthalpy [2]: -24.9 kcal/mol

GCTAGAGGAAACCCTAGC (((((.(....).)))))
Tm [1]: 41.4 °C
folding enthalpy [2]: -31.2 kcal/mol

GCTAGCCGAAAGGCGAGC (((.(((....))).)))
Tm [1]: 67.2 °C
folding enthalpy [2]: -30.9 kcal/mol

GCTAGCGAAAGCTAGAGC ((((((....)))..)))
Tm [1]: 55 °C
folding enthalpy [2]: -13.2 kcal/mol

GCTAGCGAAAGCTCAGC ((((((....))).)))
Tm [1]: 48.9 °C
folding enthalpy [2]: -19.6 kcal/mol

GCTAGCGAAAGCTTAGC ((((((....))).)))
Tm [1]: 52.5 °C
folding enthalpy [2]: -22.1 kcal/mol

GCTAGCGGAAACGCTGGC ((.((((....)))).))
Tm [1]: 60.3 °C
folding enthalpy [2]: -33.3 kcal/mol

GCTAGGCGAAAGCCAGC (((.(((....))))))
Tm [1]: 62.9 °C
folding enthalpy [2]: -21.7 kcal/mol

GCTAGGCGAAAGCCATGC ((..(((....)))..))
Tm [1]: 53.5 °C
folding enthalpy [2]: -17.7 kcal/mol

GCTAGGCGAAAGCGGAGC (((..((....))..)))
Tm [1]: 42.4 °C
folding enthalpy [2]: -20.1 kcal/mol

GCTAGGCGAAAGCTGAGC (((..((....))..)))
Tm [1]: 53.6 °C
folding enthalpy [2]: -18.2 kcal/mol

GCTAGGGGAAACCTTGGC ((.(.((....)).).))
Tm [1]: 34.4 °C
folding enthalpy [2]: -23.8 kcal/mol

GCTAGGGGAAACTCTAGC (((((.(....).)))))
Tm [1]: 47.7 °C
folding enthalpy [2]: -34.8 kcal/mol

GCTAGTGGAAACACTAAC (.(((((....))))).)
Tm [1]: 32.5 °C
folding enthalpy [2]: -15.2 kcal/mol

GCTAGTGGAAACACTAGC (((((((....)))))))
Tm [1]: 61.9 °C
folding enthalpy [2]: -47.7 kcal/mol

GCTAGTGGAAACACTGGC ((.((((....)))).))
Tm [1]: 51.7 °C
folding enthalpy [2]: -32.2 kcal/mol

GCTAGTGGAAACGCTAGC (((((.(....).)))))
Tm [1]: 52.3 °C
folding enthalpy [2]: -40.4 kcal/mol

GCTAGTGGAAACGTTAGC ((((..(....)..))))
Tm [1]: 36.4 °C
folding enthalpy [2]: -20.1 kcal/mol

GCTATCCCGAAAGGGAGC (((..(((....))))))
Tm [1]: 38.9 °C
folding enthalpy [2]: -11.7 kcal/mol

GCTATCCGAAAGGAGAGC (((.(((....))).)))
Tm [1]: 58.6 °C
folding enthalpy [2]: -38.9 kcal/mol

GCTATCGAAAGATATAGC ((((((....)))..)))
Tm [1]: 36.1 °C
folding enthalpy [2]: -25.1 kcal/mol

GCTATCGAAAGATCTAGC ((((((....)))..)))
Tm [1]: 26.1 °C
folding enthalpy [2]: -11.8 kcal/mol

GCTATCGAAAGATGCAGC ((((((....)))..)))
Tm [1]: 35.8 °C
folding enthalpy [2]: -18.3 kcal/mol

GCTATCGAAAGATGTAGC ((((((....)))..)))
Tm [1]: 36.9 °C
folding enthalpy [2]: -28.9 kcal/mol

GCTATCGAAAGATTAGC ((((((....))).)))
Tm [1]: 42.7 °C
folding enthalpy [2]: -26.1 kcal/mol

GCTATCGGAAACGACAGC (((.(((....))).)))
Tm [1]: 43.8 °C
folding enthalpy [2]: -30.9 kcal/mol

GCTATCGGAAACGGTAGC ((((.((....)).))))
Tm [1]: 51.8 °C
folding enthalpy [2]: -38 kcal/mol

GCTATGAAAATAGC (((((....)))))
Tm [1]: 47.9 °C
folding enthalpy [2]: -23.4 kcal/mol

GCTATGACGAAAGTCAGC (((..(((....))))))
Tm [1]: 42 °C
folding enthalpy [2]: -13.2 kcal/mol

GCTATGCGAAAGCACGGC ((..(((....)))..))
Tm [1]: 41.4 °C
folding enthalpy [2]: -17.7 kcal/mol

GCTATGCGAAAGCAGAGC (((.(((....))).)))
Tm [1]: 60.6 °C
folding enthalpy [2]: -49 kcal/mol

GCTATGCGAAAGCCCAGC (((..((....))..)))
Tm [1]: 29 °C
folding enthalpy [2]: -11.6 kcal/mol

GCTATGCGAAAGCCGAGC (((..((....))..)))
Tm [1]: 39.4 °C
folding enthalpy [2]: -19 kcal/mol

GCTATGCGAAAGCGAAGC (((..((....))..)))
Tm [1]: 44.2 °C
folding enthalpy [2]: -16.4 kcal/mol

GCTATGCGAAAGCTAAGC (((..((....))..)))
Tm [1]: 47.6 °C
folding enthalpy [2]: -17.2 kcal/mol

GCTATGCGAAAGCTTTGC ((.(.((....)).).))
Tm [1]: 43.4 °C
folding enthalpy [2]: -18.2 kcal/mol

GCTATGGGAAACCATAGC (((((((....)))))))
Tm [1]: 61.4 °C
folding enthalpy [2]: -40.7 kcal/mol

GCTATTCCGAAAGGAAGC (((..(((....))))))
Tm [1]: 32.9 °C
folding enthalpy [2]: -14.7 kcal/mol

GCTCACGAAAGTGGAAGC ((((((....)))..)))
Tm [1]: 45.4 °C
folding enthalpy [2]: -20.9 kcal/mol

GCTCACGAAAGTGGCAGC ((((((....)))..)))
Tm [1]: 44.6 °C
folding enthalpy [2]: -14.7 kcal/mol

GCTCACGAAAGTGTTAGC ((((((....)))..)))
Tm [1]: 40.8 °C
folding enthalpy [2]: -21.6 kcal/mol

GCTCACGGAAACATGAGC (((((.(....).)))))
Tm [1]: 44.9 °C
folding enthalpy [2]: -34.6 kcal/mol

GCTCAGCGAAAGCAAAGC (((..((....))..)))
Tm [1]: 38.4 °C
folding enthalpy [2]: -13.6 kcal/mol

GCTCAGCGAAAGCAGGGC ((.(.((....)).).))
Tm [1]: 51.9 °C
folding enthalpy [2]: -19 kcal/mol

GCTCAGCGAAAGCCAAGC (((..((....))..)))
Tm [1]: 41 °C
folding enthalpy [2]: -16.4 kcal/mol

GCTCAGCGAAAGCCCAGC (((..((....))..)))
Tm [1]: 37.2 °C
folding enthalpy [2]: -12.1 kcal/mol

GCTCAGCGAAAGCCGTGC ((.(.((....)).).))
Tm [1]: 42.4 °C
folding enthalpy [2]: -12.3 kcal/mol

GCTCAGCGAAAGCCTAGC (((..((....))..)))
Tm [1]: 36.1 °C
folding enthalpy [2]: -19.7 kcal/mol

GCTCAGCGAAAGCTCTGC ((..(((....)))..))
Tm [1]: 28.8 °C
folding enthalpy [2]: -13.4 kcal/mol

GCTCAGCGAAAGCTTAGC (((.(((....))).)))
Tm [1]: 49.4 °C
folding enthalpy [2]: -44.9 kcal/mol

GCTCAGCGAAAGCTTCGC ((..(((....)))..))
Tm [1]: 40 °C
folding enthalpy [2]: -12.6 kcal/mol

GCTCAGCGAAAGCTTTGC ((..(((....)))..))
Tm [1]: 38.6 °C
folding enthalpy [2]: -14.4 kcal/mol

GCTCAGGAAACTGAGC ((((((....))))))
Tm [1]: 64.7 °C
folding enthalpy [2]: -42.4 kcal/mol

GCTCAGGGAAACCTGAGC (((((((....)))))))
Tm [1]: 68.3 °C
folding enthalpy [2]: -44.7 kcal/mol

GCTCATGGAAACGTGAGC (((((.(....).)))))
Tm [1]: 53.4 °C
folding enthalpy [2]: -47.5 kcal/mol

GCTCCAACGAAAGTTAGC (((..(((....))))))
Tm [1]: 27.9 °C
folding enthalpy [2]: -11.8 kcal/mol

GCTCCACGAAAGTGAGC (((.(((....))))))
Tm [1]: 54 °C
folding enthalpy [2]: -26.2 kcal/mol

GCTCCACGAAAGTGCAGC (((.(((....))).)))
Tm [1]: 46.2 °C
folding enthalpy [2]: -22.1 kcal/mol

GCTCCCACGAAAGTGAGC (((..(((....))))))
Tm [1]: 40.2 °C
folding enthalpy [2]: -17.1 kcal/mol

GCTCCCGAAAGGGAAAGC ((((((....)))..)))
Tm [1]: 51.7 °C
folding enthalpy [2]: -16.6 kcal/mol

GCTCCCGAAAGGGCGAGC ((((((....)))..)))
Tm [1]: 47.9 °C
folding enthalpy [2]: -16.3 kcal/mol

GCTCCCGAAAGGGTTAGC ((((((....)))..)))
Tm [1]: 43.3 °C
folding enthalpy [2]: -16.2 kcal/mol

GCTCCCGGAAACGGGAAC (.(((((....))))).)
Tm [1]: 43 °C
folding enthalpy [2]: -15 kcal/mol

From the array DNA melting data of Ke et al. (doi:10.1101/2024.01.08.574731)
